# Only a selection was taken, and hits are over-represented in it overall.
# MMP13 inh – MMP13 (human) collagenase inhibition; inhibition, % at 4 µM; MMP-13 fTHP FRET cleavage, Mca fluorescence; AID 570; 0.07% of 65,000 active; P45452;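 active means inhibition above the mean of compound-free control plate wells plus 3 SD, cut at about 14% in these data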;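 further: 0% = DMSO wells and 100% = wells with reference MMP-13 inhibitor after basal subtraction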
# Ecoli WT expand – growth inhibitors of E. coli BW25113 wild type | OD600 absorbance | growth inhibition, % at 100 µM | 0.15% of 98,000 active;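 active means growth inhibition above about 50% at one test dose, limit read from the data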;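 further: growth measured after 20 h incubation at 37 °C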
# tolC growth inh – blocks growth of E. coli BW25113 tolC mutant. OD615. growth inhibition, % at 10 µM (by protocol). 2.2% of 65,000 active;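 active means growth inhibition at or above a cutoff equal to the mean over every tested compound plus 3 SD, cut at about 60% in these data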;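 further: growth measured after 20 h incubation at 37 °C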
#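 Test system: E. coli BW25113 ΔtolC::kan bacteria; incubation: 37 °C, 20 h exposure; medium: LB broth supplemented with 50 µg/mL kanamycin; read-out basis: percent growth inhibition; signal: A615 absorbance measurement; compound: 10 µM final, single dose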
# Cdc25B block – inhibitors of human Cdc25B phosphatase; P30305; recombinant Cdc25B, OMFP fluorescence Ex485/Em525; inhibition, %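 (compounds tested at 10 µM final in the well)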; 0.1% of 65,000 active; in the data active means inhibition above about 50%
# DUSP1 inh – human dual specificity phosphatase 1 inhibition. P28562. recombinant MKP-1, OMFP hydrolysis fluorescence. inhibition, %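 (compounds tested at a single concentration somewhere between 10 and 100 µM)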. 0.15% of 65,000 active;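 active means inhibition above about 50%, limit read from the data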;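 further: 0% = DMSO max control wells and 100% = wells with enzyme stopped by NaOH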
# Target sequence (P28562 whole entry, looked up): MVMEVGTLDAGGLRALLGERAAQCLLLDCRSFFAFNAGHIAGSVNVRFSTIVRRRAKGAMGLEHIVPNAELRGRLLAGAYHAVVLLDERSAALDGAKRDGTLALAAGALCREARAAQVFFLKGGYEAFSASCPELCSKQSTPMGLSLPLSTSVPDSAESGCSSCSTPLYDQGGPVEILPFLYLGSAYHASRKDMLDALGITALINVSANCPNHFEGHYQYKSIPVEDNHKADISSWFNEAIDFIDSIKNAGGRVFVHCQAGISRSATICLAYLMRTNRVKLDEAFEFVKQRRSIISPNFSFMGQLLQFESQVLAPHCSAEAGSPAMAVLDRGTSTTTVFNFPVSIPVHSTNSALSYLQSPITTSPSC
# HePTP inh – inhibitors of human HePTP phosphatase | 0.64% of 110,000 active | inhibition, % at 20 µM | recombinant HePTP phosphatase activity, OD absorbance; in the data active means inhibition above about 50%;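 further: plate controls were vehicle for no effect and reference inhibitor for full effect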
# Target sequence (P35236 whole entry, looked up): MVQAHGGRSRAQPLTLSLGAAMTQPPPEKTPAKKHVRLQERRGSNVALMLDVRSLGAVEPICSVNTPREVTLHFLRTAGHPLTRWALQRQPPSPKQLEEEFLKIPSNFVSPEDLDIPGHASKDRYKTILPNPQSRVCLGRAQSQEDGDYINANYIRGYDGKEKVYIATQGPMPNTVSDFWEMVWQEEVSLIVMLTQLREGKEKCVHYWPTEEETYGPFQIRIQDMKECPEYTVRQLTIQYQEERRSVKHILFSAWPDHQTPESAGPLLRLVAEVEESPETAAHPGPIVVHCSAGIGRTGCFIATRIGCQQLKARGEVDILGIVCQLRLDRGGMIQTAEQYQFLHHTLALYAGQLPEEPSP
# * = called active by the depositor; ? = inconclusive; . = no result shown.
SMILES,MMP13 inh,Ecoli WT expand,tolC growth inh,Cdc25B block,DUSP1 inh,HePTP inh
Oc1ccccc1-c1cc(-c2ccc3c(c2)OCCO3)n[nH]1,-1.0,24.0,99.4*,-12.6,4.0,-2.4
CN(C)CCCN(C(=O)c1cccs1)c1nc(-c2ccccc2)cs1,-6.1,7.0,4.4,-12.2,-34.5,4.5
Cc1nn(C)c(C)c1NC(=O)CSc1nc(C2CC2)nc2c1cnn2-c1ccccc1,.,2.0,.,.,.,.
COc1ccc(N/C=C(/C2=CC(=O)C=CC2=O)[N+](=O)[O-])cc1,.,.,.,.,.,58.1*
O=C(NNC(=O)c1ccc([N+](=O)[O-])o1)c1ccccc1,.,100.0*,.,.,.,.
c1ccc2nc3c(nc2c1)CCc1nonc1-3,2.0,-7.0,-8.8,0.0,6.5,-6.9
CCCOc1ccc(/C=C2\SC(=S)N(NC(=O)c3ccncc3)C2=O)cc1OC,.,.,.,.,.,5.6
CCOCCOC(=O)c1ccc(NC(=O)c2ccncc2)cc1,.,.,.,.,.,7.9
C/C(=N\OCC(=O)N/N=C/c1cc(Cl)cc(Cl)c1O)c1cccs1,.,.,.,.,.,8.6
CC1(C)C(=O)N(Cc2ccccc2)c2ccccc2N1C(=O)c1ccc([N+](=O)[O-])cc1,.,.,.,.,.,73.5*
Cc1cccc(-n2ncc3c(N4CC(C)CC(C)C4)ncnc32)c1 (centres undefined),-5.6,1.0,63.5*,-2.5,-4.7,-1.0
Cc1cc(NC(=O)C2CCCCC2)nc2c1c(=O)oc1ccccc12,-3.7,2.0,76.2*,0.0,26.5,5.1
CC(=O)/C(C(=N)N1CCN(c2ccccc2)CC1)=C(\C)O,.,.,.,.,.,4.1
Cc1ccc(S(=O)(=O)/N=C2\C=C(n3cnc4ccccc43)C(=O)c3ccccc32)cc1,.,.,.,.,.,85.1*
c1ccc(N2CCN(c3ncnc4sc5c(c34)CCC5)CC2)cc1,3.5,-5.0,4.7,-3.0,0.0,5.0
CC1CCC2C(C1)c1sc(=O)[nH]c1SC2(C)C (centres undefined),0.9,14.0,63.3*,-10.6,-12.8,-4.5
Cn1c(=O)c2c(nc(CN3CCN(C(=O)c4ccco4)CC3)n2CCCc2ccccc2)n(C)c1=O,16.6*,-3.0,8.5,-2.8,12.3,4.3
CCCc1cc(C(=O)Nc2cccc(Cl)c2)no1,-1.1,12.0,98.3*,-11.2,-4.9,2.8
CC(NC(=O)CN(c1ccccc1)S(=O)(=O)c1ccccc1[N+](=O)[O-])c1ccccc1 (centres undefined),.,.,.,.,.,-15.5
O=S(=O)(Nc1nc2ccccc2nc1N1CCN(c2ccccn2)CC1)c1ccc(Cl)cc1,1.3,-4.0,82.7*,11.1,35.3,.
C=C(C)COc1ccc(-c2[nH]ncc2-c2ccccc2OC)c(O)c1,0.3,26.0,37.5,1.8,18.3,3.4
COc1ccc(-c2cc(-c3ccccc3O)[nH]n2)cc1OC,-7.0,-5.0,45.8,-12.1,12.8,5.1
Brc1ccc(CSc2nnc(-c3ccccn3)n2Cc2ccco2)cc1,3.5,-10.0,97.8*,-21.9,9.4,-6.4
CC(=O)c1ccc(-n2c(C)ccc2C)cc1,.,.,.,.,.,0.4
CC1=NC(=S)C(C#N)C(c2ccccc2)=C1 (centres undefined),.,.,.,.,.,-7.7
SMILES,MMP13 inh,Ecoli WT expand,tolC growth inh,Cdc25B block,DUSP1 inh,HePTP inh
c1ccc(N2CCN(c3nc(NCc4ccco4)c4ccccc4n3)CC2)cc1,-14.9,-3.0,2.9,7.1,-13.9,5.2
CC1CC(C)CN(c2ncnc3c2cnn3Cc2ccc(Cl)cc2)C1 (centres undefined),-0.1,-22.0,80.9*,-15.4,9.5,8.1
COc1ccc(NC(=O)c2ccccc2C)cc1OC,.,.,.,.,.,5.0
Clc1ccc(OCCn2ccnc2)c(Cl)c1,0.8,11.0,18.5,-3.6,-2.4,-0.1
Cc1ccc(NC(=O)c2c(-c3ccccc3)noc2C)cc1C,.,.,.,.,.,103.6*
Clc1ccc(Cn2ncc3c(N4CCCC4)ncnc32)cc1,1.6,5.0,26.4,-15.7,-1.6,6.5
Cc1ccc(-n2nc(-c3ccccc3)c3c2C(=O)C=CC3=O)cc1,.,.,.,.,.,1.8
CCCCc1cc(O)c(CCCC)c(O)c1,-2.1,42.0,63.2*,-13.4,-11.8,7.7
Cc1c(CCC(=O)O)c(=O)oc2cc3occ(-c4ccc(F)cc4)c3cc12,-10.3,-9.0,100.0*,9.4,?,8.1
Cc1ccsc1/C=C(\C#N)c1nc(-c2cccc([N+](=O)[O-])c2)cs1,.,.,.,.,.,6.9
O=Nc1c(O)n(Cc2cccc(Cl)c2)c2ccccc12,.,28.0,.,.,.,.
Cc1cccc(Cn2cnc3c(nnn3Cc3ccc(Cl)cc3)c2=O)c1,4.3,-11.0,11.0,0.7,2.0,-6.6
CCN(CCCNC(=O)CCc1nc(-c2ccc(C)cc2)no1)c1cccc(C)c1,-2.1,-16.0,90.9*,-37.5,25.9,13.6
O=c1[nH]c(=O)n(C2CCCCCC2)c(O)c1C=NCc1ccc(F)cc1,6.2,-10.0,98.5*,-5.7,21.5,2.4
O=C(CSc1nnc2scc(-c3ccccc3)n12)Nc1nsc(-c2ccccc2)n1,1.1,-9.0,62.5*,-1.1,22.8,14.6
CCc1ccccc1N(CC)C(=O)CCc1nc(-c2ccc(C)cc2)no1,-7.9,3.0,95.1*,-26.3,7.4,-1.2
COc1ccc(C(=O)NC(=S)Nc2ccccc2Cl)cc1,.,.,.,.,.,4.7
CCOc1ccc(-c2n[nH]c(C)c2Oc2ccc(OC)cc2)c(O)c1,0.6,9.0,94.7*,-14.7,15.3,-1.5
NC1=NC(=O)/C(=C/c2ccc(-c3cc([N+](=O)[O-])ccc3Cl)o2)S1,.,.,.,.,.,98.9*
CC(=O)NS(=O)(=O)c1ccc(NC(=O)c2ccc([N+](=O)[O-])cc2Cl)cc1,.,.,.,.,.,2.2
Cc1cc(OCC(O)CNC(C)C)ccc1C(C)C (centres undefined),.,.,.,.,.,5.9
N/C(=N\OC(=O)c1ccccc1F)c1ccccc1,.,.,.,.,.,3.8
N/C(=N\OC(=O)c1ccc([N+](=O)[O-])cc1Cl)c1cccc([N+](=O)[O-])c1,.,.,.,.,.,1.3
CC1=CC(=O)C=C/C1=N\OS(=O)(=O)c1ccc(C)cc1,.,.,.,.,.,-5.2
COc1ccc(/C=C2\SC(=S)N(c3cccc(C)c3C)C2=O)cc1,.,.,.,.,.,-7.3
SMILES,MMP13 inh,Ecoli WT expand,tolC growth inh,Cdc25B block,DUSP1 inh,HePTP inh
Oc1c(CN2CCc3ccccc3C2)cc(Cl)c2cccnc12,5.3,86.0*,64.0*,-9.9,3.5,-4.3
CCCCCCC(=O)N1CCC(c2nc3c(nnn3Cc3ccccc3Cl)c(=O)[nH]2)CC1,2.7,2.0,100.0*,-5.4,?,10.8
O=C(c1sc2ccccc2c1Cl)N1CCC(Cc2ccccc2)CC1,.,.,.,.,.,8.0
CCC(=O)Nc1sc2c(c1C(=O)Nc1ccccc1OC)CCC2,.,.,.,.,.,38.3
C/C(O)=C/c1nc2ccccc2nc1/C=C(/C)O,.,.,.,.,.,-8.2
COc1ccc(C(=O)Nn2cc3c(c2-c2ccccc2)c(=O)n(C)c(=O)n3C)cc1,-0.9,-6.0,-3.5,-11.4,21.8,6.1
O=C(Nc1ccc(I)cc1Cl)c1ccc([N+](=O)[O-])cc1,.,.,.,.,.,87.8*
Cc1ccc(Cn2nnc3c(=O)n(Cc4cccc(C)c4)cnc32)cc1,14.0*,-7.0,12.4,2.9,1.3,.
